# Source: ChEMBL document CHEMBL2406952, “Identification of vitamin d3-based hedgehog pathway inhibitors that incorporate an aromatic a-ring isostere” (ACS Med Chem Lett, 2013)
# The source made the active and inactive calls. No cut-off for these calls is given here.
# What was measured:
# [1] = molecular target: T1, Vitamin D3 receptor (Homo sapiens) (UniProt P11473); test: Binding affinity to human VDR by fluorescence polarization assay
# T1 sequence (whole entry): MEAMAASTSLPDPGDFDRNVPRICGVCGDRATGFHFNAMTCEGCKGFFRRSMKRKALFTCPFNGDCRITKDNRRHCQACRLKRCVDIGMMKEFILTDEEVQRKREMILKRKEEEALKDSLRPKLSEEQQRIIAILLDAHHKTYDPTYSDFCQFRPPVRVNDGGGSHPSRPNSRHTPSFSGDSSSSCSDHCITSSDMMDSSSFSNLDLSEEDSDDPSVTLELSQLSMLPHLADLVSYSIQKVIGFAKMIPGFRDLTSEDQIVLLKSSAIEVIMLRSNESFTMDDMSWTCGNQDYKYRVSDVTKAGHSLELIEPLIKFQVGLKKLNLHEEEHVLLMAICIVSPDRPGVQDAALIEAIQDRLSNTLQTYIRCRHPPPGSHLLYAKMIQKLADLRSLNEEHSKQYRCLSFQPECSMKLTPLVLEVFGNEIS
# How it was run: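 Fluorescence polarization competition kit with full-length human VDR and a tight-binding fluorescent VDR ligand, run per manufacturer's instructions. Compounds tested at 50 and 100 μM, with calcitriol as positive control for binding.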
# [2] = molecular target: T2, Vitamin D3 receptor (Mus musculus) (UniProt P48281); test: Activation of VDR in mouse C3H10T1/2 cells assessed as upregulation of Cyp24A1 mRNA expression at 5 uM after 24 hrs by RT-PCR analysis relative to DMSO-treated control; assay type: cell-based; settings: C3H 10T1/2
# T2 sequence (whole entry): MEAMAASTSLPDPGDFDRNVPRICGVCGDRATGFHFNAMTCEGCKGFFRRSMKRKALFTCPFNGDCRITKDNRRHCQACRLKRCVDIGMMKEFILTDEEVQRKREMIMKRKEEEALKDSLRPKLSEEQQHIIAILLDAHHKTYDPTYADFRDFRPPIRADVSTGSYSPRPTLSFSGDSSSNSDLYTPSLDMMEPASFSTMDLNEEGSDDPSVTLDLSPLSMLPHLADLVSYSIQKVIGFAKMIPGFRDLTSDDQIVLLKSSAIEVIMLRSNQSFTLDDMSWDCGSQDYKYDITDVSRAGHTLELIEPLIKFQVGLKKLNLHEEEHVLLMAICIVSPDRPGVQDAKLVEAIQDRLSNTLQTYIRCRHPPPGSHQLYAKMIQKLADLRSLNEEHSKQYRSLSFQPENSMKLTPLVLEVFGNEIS
# How it was run: (§1)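 Cyp24A1 mRNA normalized to ActinB and expressed relative to DMSO vehicle (set to 1.0). Cells treated for 24 h at 5 μM (some agents at 1 μM).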
# [3] = Inhibition of Hedgehog signaling in mouse C3H10T1/2 cells assessed as downregulation of Gli1 mRNA expression at 5 uM after 24 hrs by RT-PCR analysis relative to 20(S)-hydroxycholesterol and 22(S)-hydroxycholesterol; assay type: cell-based; settings: C3H 10T1/2
# How it was run: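 Endogenous Gli1 mRNA measured after 24 h at 5 μM and normalized to ActinB with DMSO vehicle set to 1.0. Cells stimulated with 20(S)-hydroxycholesterol plus 22(S)-hydroxycholesterol (5 μM each) define 100% pathway activity, and the analogue effect is given as % of this level.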
# [4] = molecular target: T1, Vitamin D3 receptor (Homo sapiens); test: Activation of VDR in human DaOY cells assessed as upregulation of Cyp24A1 mRNA expression at 10 uM after 48 hrs by RT-PCR analysis relative to DMSO-treated control; assay type: cell-based
# How it was run: (§2)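 Cyp24A1 mRNA measured after 48 h exposure to analogue and normalized to ActinB, expressed relative to DMSO vehicle-treated cells (set as 1.0). Single concentrations tested were 2.5, 5 or 10 μM.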
# [5] = Inhibition of Hedgehog signaling in human DaOY cells assessed as downregulation of Gli1 mRNA expression after 48 hrs by RT-PCR analysis; assay type: cell-based
# How it was run: (§3)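 Gli1 mRNA dose-response after 48 h compound incubation, used to derive IC50 (μM). Each value comes from at least two separate experiments, each performed in triplicate.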
# [6] = molecular target: T2, Vitamin D3 receptor (Mus musculus); test: Activation of VDR in mouse ASZ001 cells assessed as upregulation of Cyp24A1 mRNA expression at 5 uM after 48 hrs by RT-PCR analysis relative to DMSO-treated control; assay type: cell-based; how it was run: as §2
# [7] = Inhibition of Hedgehog signaling in mouse ASZ001 cells assessed as downregulation of Gli1 mRNA expression after 48 hrs by RT-PCR analysis; assay type: cell-based; settings: ASZ001, 48 h; how it was run: as §3
# [8] = molecular target: T1, Vitamin D3 receptor (Homo sapiens); test: Activation of VDR in human DaOY cells assessed as upregulation of Cyp24A1 mRNA expression at 5 uM after 48 hrs by RT-PCR analysis relative to DMSO-treated control; assay type: cell-based; how it was run: as §2
# [9] = molecular target: T1, Vitamin D3 receptor (Homo sapiens); test: Activation of VDR in human HT-29 assessed as upregulation of Cyp24A1 mRNA expression after 6 hrs by Northern blotting analysis
# [10] = molecular target: T2, Vitamin D3 receptor (Mus musculus); test: Activation of VDR in mouse M210B4 cells assessed as upregulation of Cyp24A1 mRNA expression at 5 uM after 24 hrs by RT-PCR analysis relative to DMSO-treated control; assay type: cell-based; how it was run: as §1
# [11] = Inhibition of Hedgehog signaling in mouse M210B4 cells assessed as downregulation of Ptch mRNA expression after 24 hrs by RT-PCR analysis; assay type: cell-based; settings: M210B4, 24 h
# How it was run: (§4)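 Oxysterol-stimulated cells (20(S)- plus 22(S)-hydroxycholesterol, 5 μM each) were treated with compound across a dose range for 24 h. Gli1 and Ptch mRNA were normalized to ActinB, and IC50 values were derived. VD3 was dosed up to 10 μM.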
# [12] = Inhibition of Hedgehog signaling in mouse M210B4 cells assessed as downregulation of Gli1 mRNA expression after 24 hrs by RT-PCR analysis; assay type: cell-based; settings: M210B4, 24 h; how it was run: as §4
# [13] = Inhibition of Hedgehog signaling in mouse C3H10T1/2 cells assessed as downregulation of Ptch mRNA expression after 24 hrs by RT-PCR analysis; assay type: cell-based; settings: for inhibition: C3H 10T1/2; for IC50: C3H 10T1/2, 24 h; how it was run: as §4
# [14] = Inhibition of Hedgehog signaling in mouse C3H10T1/2 cells assessed as downregulation of Gli1 mRNA expression after 24 hrs by RT-PCR analysis; assay type: cell-based; settings: for inhibition: C3H 10T1/2; for IC50: C3H 10T1/2, 24 h; how it was run: as §4
# [15] = system: Daoy; test: Downregulation of Gli1 mRNA expression in human DaOY cells at 2.5 uM relative to DMSO-treated control; assay type: functional
# [16] = Inhibition of Hedgehog signaling in mouse ASZ001 cells assessed as downregulation of Gli1 mRNA expression at 10 uM after 48 hrs by RT-PCR analysis relative to control; values are per cent of control
# [17] = molecular target: T1, Vitamin D3 receptor (Homo sapiens); test: Activation of VDR in human DaOY cells assessed as upregulation of Cyp24A1 mRNA expression at 2.5 uM after 48 hrs by RT-PCR analysis relative to DMSO-treated control; assay type: cell-based
# How it was run: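 Cells exposed to compound for 48 h; Cyp24A1 mRNA expression measured and expressed relative to DMSO vehicle-treated cells, set as 1.0.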
# [18] = molecular target: T2, Vitamin D3 receptor (Mus musculus); test: Activation of VDR in mouse M210B4 cells assessed as upregulation of Cyp24A1 mRNA expression at 1 uM after 24 hrs by RT-PCR analysis relative to DMSO-treated control; assay type: cell-based
# How it was run: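 M2-10B4 murine bone marrow stromal cells treated for 24 h at 1 μM; Cyp24A1 mRNA normalized to ActinB and expressed relative to DMSO vehicle, set to 1.0.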
SMILES,Activity [1] [µM],fold change (FC) [2],Gli1 mRNA level (% of OHC control) [3] [%],IC50 [5] [µM],fold change (FC) [6],IC50 [7] [µM],further results
CNc1cccc(C(=O)O[C@H]2CCC[C@]3(C)[C@@H]([C@H](C)CCCC(C)C)CC[C@@H]23)c1,> 100,1.6,97.8,–,–,–,–
CC(C)CCC[C@@H](C)[C@H]1CC[C@H]2[C@@H](OC(=O)c3ccccc3)CCC[C@]12C,> 100,1.2,105,> 10,1.1,> 10,fold change (FC) [4]: 0.6
CC(C)CCC[C@@H](C)[C@H]1CC[C@H]2[C@@H](OC(=O)c3cccc(O)c3)CCC[C@]12C,> 100,22.2,1.9,3.7,1.9,5.2,fold change (FC) [8]: 0.4; Activity [9]: inactive; fold change (FC) [10]: 1.2; IC50 [11]: 1.7 µM; IC50 [12]: 1.1 µM; inhibition [13]: Dose-dependent effect; IC50 [13]: 1.1 µM; inhibition [14]: Dose-dependent effect; IC50 [14]: 0.74 µM
Cc1ccc(NC(=O)c2ccc(CN3CCN(C)CC3)cc2)cc1Nc1nccc(-c2cccnc2)n1 [IMATINIB],–,–,–,–,–,–,fold change (FC) [15]: 0.98
CC(C)CCC[C@@H](C)[C@H]1CC[C@H]2[C@@H](OC(=O)c3cccc(Cl)c3)CCC[C@]12C,> 100,1.2,107,–,–,–,–
CC(C)CCC[C@@H](C)[C@H]1CC[C@H]2[C@@H](O)CCC[C@]12C,–,3.6,46.4,> 10,2.4,> 10,"fold change (FC) [8]: 0.8; IC50 [13]: 2.8 µM; IC50 [14]: 3.1 µM; level, % of control [16]: 65%"
CC(C)CCC[C@@H](C)[C@H]1CC[C@H]2[C@@H](OC(=O)c3cccc(OCc4ccccc4)c3)CCC[C@]12C,> 100,1,116,–,–,–,–
CC1=C2C[C@H]3[C@@H](CC=C4C[C@@H](O)CC[C@@]43C)[C@@H]2CC[C@]12O[C@@H]1C[C@H](C)CN[C@H]1[C@H]2C [CYCLOPAMINE],–,–,–,0.16,0.8,0.66,fold change (FC) [17]: 1; fold change (FC) [18]: 1.5; IC50 [11]: 0.43 µM; IC50 [12]: 0.8 µM
CC(C)CCC[C@@H](C)[C@H]1CC[C@H]2[C@@H](OC(=O)c3cccc(C(=O)O)c3)CCC[C@]12C,> 100,6.7,40,–,–,–,–
CC(=O)c1cccc(C(=O)O[C@H]2CCC[C@]3(C)[C@@H]([C@H](C)CCCC(C)C)CC[C@@H]23)c1,> 100,1.6,77.5,–,–,–,–
COC[C@H]1OC(=O)c2coc3c2[C@@]1(C)C1=C(C3=O)[C@@H]2CCC(=O)[C@@]2(C)C[C@H]1OC(C)=O [WORTMANNIN],–,–,–,–,–,–,fold change (FC) [15]: 0.92
O=C(CCCCCCC(=O)Nc1ccccc1)NO [VORINOSTAT],–,–,–,–,–,–,fold change (FC) [15]: 1.51
O=C(O)c1cccc(O)c1,> 100,1.6,92.6,–,–,–,–
CC(C)CCC[C@@H](C)[C@H]1CC[C@H]2[C@@H](OC(=O)c3cccc(N)c3)CCC[C@]12C,> 100,24.3,2.4,9.2,2.5,7.1,fold change (FC) [8]: 0.5; inhibition [13]: Dose-dependent effect; IC50 [13]: 4.5 µM; inhibition [14]: Dose-dependent effect; IC50 [14]: 2.8 µM
COc1cccc(C(=O)O[C@H]2CCC[C@]3(C)[C@@H]([C@H](C)CCCC(C)C)CC[C@@H]23)c1,> 100,1.3,104,–,–,–,–
CS(=O)(=O)c1ccc(C(=O)Nc2ccc(Cl)c(-c3ccccn3)c2)c(Cl)c1 [VISMODEGIB],–,–,–,0.086,–,0.04,IC50 [11]: 0.14 µM; IC50 [12]: 0.2 µM
